Columns and labels:
[1] = folding enthalpy; higher = less favourable; fluorescence melt of hairpins on a sequencing array, two-state fit; settings: sodium 0.088 M
Procedure, shortened: (§1)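 Two-state fits, bootstrapped, provided melting temperature and folding enthalpy from Cy3 fluorescence normalised to pre-quench Cy3 and to control constructs. Library hairpins with annealed Cy3 and quencher oligos were imaged on a sequenced MiSeq flow cell in 50 mM Na-HEPES pH 8.0, 25 mM NaCl, at 2.5 °C intervals up to 60 °C. Four replicates were combined with inverse-variance weighting. A 9.35 °C upward shift was applied to fitted temperatures to match UV melts.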

[2] = melting temperature; fluorescence melt of hairpins on a sequencing array, two-state fit, raised by 9.35 °C to match UV melts; settings: sodium 0.088 M
Procedure, shortened: as §1

| Sequence | folding enthalpy [1] [kcal/mol] | Tm [2] [°C] |
| --- | --- | --- |
| GATTCCCGAAAGGGATC (((.(((....)))))) | -13.1 | 47.3 |
| GATTCCGAAAGGAACATC ((((((....)))..))) | -12 | 25.2 |
| GATTCCGAAAGGATAATC ((((((....)))..))) | -15.5 | 31.8 |
| GATTCCGGAAACGGGATC (((.(((....))).))) | -43 | 51.2 |
| GATTCGCGAAAGCGTATC (((.(((....))).))) | -20.6 | 48.8 |
| GATTGACGAAAGTCATC (((.(((....)))))) | -12.7 | 38.9 |
| GATTGAGGAAACTCAACC (.(((((....))))).) | -17.1 | 31.3 |
| GATTGCCGAAAGGCCATC (((.(((....))).))) | -16.6 | 40.9 |
| GATTGCGAAAGCAAAATC ((((((....)))..))) | -13.1 | 35.3 |
| GATTGCGAAAGCAGATC ((((((....))).))) | -15.8 | 42.9 |
| GATTGCGAAAGCAGCATC ((((((....)))..))) | -9.21 | 24.1 |
| GATTGCGAAAGCAGGATC ((((((....)))..))) | -10.9 | 30.1 |
| GATTGCGAAAGCATATC ((((((....))).))) | -16.5 | 42.9 |
| GATTGCGGAAACGCAGTC ((.((((....)))).)) | -25.2 | 49.6 |
| GATTGGCGAAAGCCTATC (((.(((....))).))) | -19.8 | 48.8 |
| GATTGGGGAAACTCAATC (((((.(....).))))) | -33.5 | 41.9 |
| GATTGGGGAAACTCGATC (((.(.(....).).))) | -15.4 | 30 |
| GATTGTGGAAACACGATC (((.(((....))).))) | -31.7 | 48.1 |
| GATTTACGAAAGTACATC (((.(((....))).))) | -19.9 | 35.6 |
| GATTTACGAAAGTATATC (((.(((....))).))) | -24.2 | 35.6 |
| GATTTAGGAAACTAAATC (((((((....))))))) | -42.9 | 48 |
| GATTTAGGAAACTAAGTC ((.((((....)))).)) | -8.37 | 29.6 |
| GATTTCGCGAAAGCGATC (((..(((....)))))) | -5.88 | 17.8 |

| Sequence | folding enthalpy [1] [kcal/mol] | Tm [2] [°C] |
| --- | --- | --- |
| GATTTGCGAAAGCATATC (((.(((....))).))) | -22.9 | 43.1 |
| GATTTGGCGAAAGCCATC (((..(((....)))))) | -6.61 | 26.1 |
| GATTTGGGAAACCAAATC (((((((....))))))) | -40.9 | 55 |
| GCAAAACGAAAGTTCTGC (((.(((....))).))) | -27.8 | 40.7 |
| GCAAAATCGAAAGATTGC (((..(((....)))))) | -20.6 | 38.5 |
| GCAAACCGAAAGGTTGC (((.(((....)))))) | -29.1 | 57.2 |
| GCAAACGAAAGTTAGTGC ((((((....)))..))) | -19.7 | 32.9 |
| GCAAACGAAAGTTTATGC ((((((....)))..))) | -17.2 | 31.9 |
| GCAAACGGAAACGTCTGC (((.(((....))).))) | -25.2 | 44.7 |
| GCAAACGGAAACGTTCAC (..((((....))))..) | -8.17 | 24.7 |
| GCAAACGGAAACGTTCGC ((.((((....)))).)) | -29.7 | 46.4 |
| GCAAAGCGAAAGCAATGC (((..((....))..))) | -12.1 | 34.5 |
| GCAAAGCGAAAGCCTTGC ((((.((....)).)))) | -22.1 | 53 |
| GCAAAGCGAAAGCGTAGC ((.(.((....)).).)) | -17.1 | 55.9 |
| GCAAAGCGAAAGCGTGGC ((.(.((....)).).)) | -15.9 | 50.6 |
| GCAAAGCGAAAGCGTTGC ((((.((....)).)))) | -26.3 | 65 |
| GCAAAGCGAAAGCTAAGC ((..(((....)))..)) | -12.6 | 40.3 |
| GCAAAGCGAAAGCTGAGC ((..(((....)))..)) | -18.5 | 55.9 |
| GCAAAGCGAAAGCTGGGC ((..(((....)))..)) | -18.9 | 55.6 |
| GCAAAGGAAACTTTGC ((((((....)))))) | -31.2 | 55.3 |
| GCAAATCGAAAGATATGC (((.(((....))).))) | -29.4 | 45.1 |
| GCAAATCGAAAGATCTGC (((.(((....))).))) | -28.3 | 40.4 |
| GCAAATCGAAAGATTGC (((.(((....)))))) | -24 | 48.9 |

— the array DNA melting data of Ke et al. (doi:10.1101/2024.01.08.574731)
